STAT1 inh: STAT1 signaling inhibitors, primary screen, cell-based, HTS, luciferase reporter; NIH 3T3 STAT1-luciferase reporter, IFN-gamma, luminescence; inhibition, % at 5.5 µM; 200,000 tested, 0.35% active;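 active = inhibition above a set limit, the mean inhibition across all tested compounds plus 3 SD, cut at about 34% in these data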;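 also: 0% = IFN-gamma with DMSO and 100% = IFN-gamma with 300 µM nifuroxazide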
STAT3 blocker: IL-6 driven STAT3 reporter inhibitors, primary screen, U3A cells, luciferase, luminescence, MLSCN library | IL-6 STAT3-luciferase reporter; host cell line lacks STAT1 | inhibition, % at 5.5 µM | 190,000 tested, 0.89% active | AID 862, 2007;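 active = inhibition above the mean inhibition across all screened compounds plus 3 SD, cut at about 44% in these data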;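 also: 0% = DMSO only wells and 100% = 100 µM nifuroxazide control wells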
Cl transport mod: KCC2 cotransporter modulators, thallium flux, primary screen, cell-based, HEK293 KCC2, FluoZin-2 fluorescence, MLSMR; Solute carrier family 12 member 5 (Homo sapiens), Q9H2X9; KCC2 cells, thallium flux FluoZin-2 fluorescence; B-score of Tl+ flux slope (higher = more flux/activation; lower = inhibition) at 10 µM; 190,000 tested, 2.2% active;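 active = thallium flux slope and its plate-corrected score both differing from the plate sample mean at a set confidence after two filtering rounds, in either direction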;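 also: slope of fluorescence scaled to starting intensity during 10 to 20 s after thallium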
Target sequence (Q9H2X9 whole entry, looked up): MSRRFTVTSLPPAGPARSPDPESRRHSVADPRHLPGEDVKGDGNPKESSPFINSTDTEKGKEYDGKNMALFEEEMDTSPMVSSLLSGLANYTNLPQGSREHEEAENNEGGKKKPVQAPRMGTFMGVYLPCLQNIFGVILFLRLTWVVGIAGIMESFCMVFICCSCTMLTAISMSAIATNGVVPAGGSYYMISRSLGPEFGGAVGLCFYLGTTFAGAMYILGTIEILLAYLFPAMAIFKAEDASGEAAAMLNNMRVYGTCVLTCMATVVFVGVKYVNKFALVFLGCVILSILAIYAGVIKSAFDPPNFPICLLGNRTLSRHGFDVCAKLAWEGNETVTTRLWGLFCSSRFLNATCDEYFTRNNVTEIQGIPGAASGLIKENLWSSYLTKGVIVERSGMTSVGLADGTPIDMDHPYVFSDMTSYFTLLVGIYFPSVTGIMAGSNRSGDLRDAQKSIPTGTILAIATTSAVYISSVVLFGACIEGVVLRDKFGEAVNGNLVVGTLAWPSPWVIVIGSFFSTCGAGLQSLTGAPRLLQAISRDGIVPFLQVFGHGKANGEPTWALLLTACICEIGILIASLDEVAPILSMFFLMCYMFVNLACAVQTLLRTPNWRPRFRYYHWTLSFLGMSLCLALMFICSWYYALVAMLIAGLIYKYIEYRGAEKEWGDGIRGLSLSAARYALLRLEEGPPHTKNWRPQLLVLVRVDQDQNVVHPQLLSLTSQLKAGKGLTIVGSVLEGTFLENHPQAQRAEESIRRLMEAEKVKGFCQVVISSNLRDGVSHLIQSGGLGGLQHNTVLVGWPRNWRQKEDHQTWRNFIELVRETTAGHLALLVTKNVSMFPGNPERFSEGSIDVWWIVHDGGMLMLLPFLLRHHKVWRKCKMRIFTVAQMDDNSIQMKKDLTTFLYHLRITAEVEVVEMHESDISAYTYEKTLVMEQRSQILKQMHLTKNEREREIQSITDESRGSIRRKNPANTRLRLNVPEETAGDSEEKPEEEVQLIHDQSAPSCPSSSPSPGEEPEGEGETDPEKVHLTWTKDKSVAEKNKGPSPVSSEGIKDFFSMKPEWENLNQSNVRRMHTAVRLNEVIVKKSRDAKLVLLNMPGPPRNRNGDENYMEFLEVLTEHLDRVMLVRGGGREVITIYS
HSV augment: enhancers of HSV replication in host cells, fold increase, host cell viability | HSV replication augmentation in cells | maximum fold increase | 220,000 tested, 0.005% active | AID 1956, 2009; in the data active = maximum fold increase above about 1.5; inconclusive = no clear call, values can overlap the other calls; tested in PC3 cells
STAT1 act: STAT1 signaling activators, primary screen, cell-based, HTS, luciferase reporter | activation (% of control), % at 5.5 µM | 200,000 tested, 2.6% active | NIH 3T3 STAT1-luciferase reporter, IFN-gamma, luminescence; 100% = IFN-gamma alone, no compound;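 active = activation above the screen-wide mean activation plus 3 SD, cut at about 130% in these data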;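 also: raw ratio to IFN-gamma control signal so 100% means no change and 0% no light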
STAT3 activator: IL-6 driven STAT3 reporter potentiators, primary screen, U3A cells, luciferase, luminescence, MLSCN library | IL-6 STAT3-luciferase reporter; 100% = signal with IL-6 EC80 alone | 190,000 tested, 0.91% active | activation (% of control), % at 5.6 µM;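 active = activation above the screen-wide mean of compound activation plus 3 SD, cut at about 130% in these data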;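 also: 0% = background luminescence of wells with medium and substrate only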
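System – human U3A cells carrying STAT3-luciferase construct · Probe or stimulus – Interleukin-6, 33 ng/mL · Schedule – compound 1 h, then IL-6 6 h at 37 °C · Signal – luminescence from STAT3-driven luciferase reporter · Evaluation – percent of IL-6-only median luminescence · Benchmarks – IL-6-only high control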
An asterisk follows results filed as active; i = inactive; ? = inconclusive; . = not tested or not shown. Sampled rows, rich in hits. Any-hit rate of the full collection: about 5.5%.

SMILES	STAT1 inh	STAT3 blocker	Cl transport mod	HSV augment	STAT1 act	STAT3 activator
CC(C)c1ccc(/C=N/Nc2ccc(C(=O)O)cc2)cc1	65*	84*	-0.85	i	43	29
CN(C)c1ccc(N=c2sc3ccccc3n2C)cc1	-41	11	-0.16	i	138*	93
Cc1cccc(NC(=O)c2ccc3ccccc3n2)c1C	-38	-48	0.023	i	134*	142*
CC(/C=N/n1c(COc2ccccc2)n[nH]c1=S)=C\c1ccccc1	4	3	7.8*	i	97	98
Cc1cccc(/C(N)=N/OC(=O)c2cccnc2)c1	-37	18	1	i	133*	87
COC(=O)c1ccc2nc(-c3cccc(N)c3)cn2c1	60*	74*	0.058	i	44	37
Cc1ccc(C(=O)/C=C2/NC(=O)CS2)cc1	-14	-1	0.87	i	113	103
CC12CN3CC(C)(CN(C1)C3c1c[nH]c3ccccc13)C2=O (stereo unspecified)	-4	8	0.089	i	102	97
CCOC(=O)c1c(NC(=O)C2C3C=CC(C3)C2C(=O)O)sc2c1CCC(CC)C2 (stereo unspecified)	3	2	-5.8*	i	98	99
N#C/C(=C\c1ccc[nH]1)S(=O)(=O)c1ccccc1	20	15	0.83	i	81	89
CCOC(=O)C1=NN(C(=O)Cc2ccccc2)C(O)(c2ccc(Cl)cc2)C1 (stereo unspecified)	-7	6	1.3	.	106	99
O=Cc1ccc(-n2nncc2-c2ccc([N+](=O)[O-])cc2)cc1	2	-10	-0.58	i	96	110
O=C(CN1C(=O)CCC1=O)Nc1nc(-c2ccc3ccccc3c2)cs1	-43	13	-0.3	i	138*	91
O=C(CSCc1ccccc1F)NCc1ccccc1	-33	-2	-0.3	i	133*	106
Nc1nn2cc(-c3ccc(Br)cc3)nc2c2ccccc12	.	.	-1	i	.	.
N/C(=N\OC(=O)/C=C/c1ccccc1Cl)c1cccnc1	.	.	0.55	i	.	.
Nc1nc(-c2c[nH]c3ccccc23)cs1	7	1	-0.23	i	93	104
CC1CCCCC1N1CN=C(Nc2nc3ccccc3s2)NC1 (stereo unspecified)	6	-6	0.36	i	95	114
CC1CCc2nc(NC(=O)Cc3cccs3)sc2C1 (stereo unspecified)	-46	-2	-1.2	i	143*	105
COc1cccc(/C=N/NC(=O)CN2CC(c3ccccc3)CC2=O)c1OC (stereo unspecified)	-9	-5	-0.33	i	109	103
CCOC(=O)c1c(C)[nH]c(C(=O)COC(=O)CNC(=O)C2CCCCC2)c1C	-39	-3	.	i	136*	107
CCCn1nnc(NC(=O)c2sc3ccccc3c2Cl)n1	-26	18	.	i	124	89
O=C(/C=C\c1ccccc1[N+](=O)[O-])Nc1ccccc1	-42	7	-0.046	i	135*	99
O=C(Nc1ccc(O)c(C(=O)O)c1)c1ccc2c(c1)C(=O)N(CC1CCCO1)C2=O (stereo unspecified)	9	4	0.3	i	91	102
Cc1ccccc1C(=O)NC(=S)Nc1ccc(N2CCOCC2)cc1	-3	0	0.11	i	101	102
SMILES	STAT1 inh	STAT3 blocker	Cl transport mod	HSV augment	STAT1 act	STAT3 activator
CCOC(=O)c1c(C)[nH]c(C(=O)COC(=O)CCSc2ccccc2)c1C	-16	-9	0.93	i	115	109
Nc1cc(=O)[nH]c(SCC(=O)N2CCCCC2)n1	0	9	-0.52	i	98	96
Cn1c(=O)c(=O)n(C)c2cc(S(=O)(=O)NCCOc3ccccc3)ccc21	5	10	-0.42	i	96	93
CCc1ccc(NC(=O)c2noc3c2CCc2ccccc2-3)cc1	-14	0	.	i	113	106
COc1ccccc1NC(=O)C(=O)NNC(=O)c1ccco1	8	10	8.3*	i	93	97
CCC(=O)Nc1ccc(NC(=O)c2ccccn2)cn1	-30	16	0.65	i	130*	90
CCOC(=O)c1cc(-c2cccnc2)nn1-c1ccccc1C	0	8	-0.33	i	99	94
CCOC(=O)N1CCN(C(=O)c2cc(COc3ccc4ncccc4c3)on2)CC1	43*	56*	-0.71	i	60	54
Cc1nc(SCC(=O)Nc2nc3ccccc3s2)c(C#N)c(C)c1C	58*	88*	0.55	i	48	27
Cc1ccc2nsnc2c1NC(=O)c1ccc(-c2cc(Cl)ccc2Cl)o1	-32	1	0.89	i	129*	108
CCN1CCN(S(=O)(=O)c2ccc(Cl)c(C(=O)NC(C)(C)C)c2)CC1	-3	2	1.3	i	103	105
CC(C)N(CCO)C(=O)CCc1nnc(CCCc2ccccc2)o1	-8	24	0.039	i	107	84
OCCSc1c(F)c(SCCO)c(SCCO)c(F)c1SCCO	6	4	1.1	i	94	101
C=CCN(CC=C)C(=S)NC(=O)c1ccc([N+](=O)[O-])cc1	9	19	46*	i	92	87
CNc1ccccc(-c2ccc3ccccc3n2)c1=O	-54	-7	-0.031	i	147*	111
Cc1ccc(CSc2nnc(SCC(=O)N/N=C/c3c[nH]c4ccccc34)s2)cc1	-35	20	-2.6	i	131*	92
COc1ccc(C(=O)Nc2nnc(-c3cccs3)s2)cc1	-23	-72	0.068	i	122	157*
Cn1c(-c2ccc3ccccc3n2)nc2cnccc21	-36	-2	-0.57	i	133*	110
O=C(Nc1nnc(COc2ccc(F)cc2)s1)Nc1ccccc1F	.	.	0.46	i	.	.
Cc1ccc(/C=N/n2c(-c3cccs3)n[nH]c2=S)cc1	3	24	30*	i	98	82
CC(C)(C)CC(=O)Nc1nnc(-c2cccs2)s1	-44	-10	0.074	i	140*	112
O=C(O)c1ccccc1/C=N/N1CCN(C2c3ccccc3-c3ccccc32)CC1	0	23	-0.035	i	99	83
COc1ccc(NC(=S)NC2CCCCC2)cn1	-7	2	-0.002	i	106	105
Fc1ccc(-c2nnc(CSc3nnc4ccccn34)o2)cc1	-26	-8	-0.59	i	124	105
COC(=O)c1[nH]c2ccc(C)cc2c1NC(=O)CN1CCCc2ccccc21	9	-40	-0.2	i	92	135*
CC(C)CCNC(=O)Cc1ccc(Nc2nc(=S)[nH]c3ccccc23)cc1	-9	2	-0.96	i	107	100
